In data set [1] the test system is BXPC-3. The data set can be described thus: Antitumor activity against human BxPC3 cells co-cultured with mesothelial cell monolayers using D-luciferin as substrate at 10 uM by firefly luciferase reporter gene assay relative to control. Type of data set: functional. An outline of the steps: (§1)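 Luciferase-tagged cancer cells were treated in suspension at a final 10 μM, then overlaid on confluent mesothelial monolayers. Adherent surviving cells were read by D-luciferin bioluminescence, taken as living cell number. Efficacy = luminescence with analog / luminescence with DMSO; mean ± SEM, n = 3.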
Background: In a reporter assay the amount or activity of a reporter protein is the signal.

Data set [2] deals with SK-OV-3. The data set can be described thus: Antitumor activity against human SKOV3 cells co-cultured with mesothelial cell monolayers using D-luciferin as substrate at 10 uM by firefly luciferase reporter gene assay relative to control. The class given is functional. An outline of the steps: as §1
Data set [3] is described as follows: Antitumor activity against human SU86 cells co-cultured with mesothelial cell monolayers using D-luciferin as substrate at 10 uM by firefly luciferase reporter gene assay relative to control. The class given is functional. An outline of the steps:
as §1

The subject of data set [4] is A2780. As to the kind of experiment: Antitumor activity against human A2780 cells co-cultured with mesothelial cell monolayers using D-luciferin as substrate at 10 uM by firefly luciferase reporter gene assay relative to control. Type of data set: functional. An outline of the steps: as §1
Data set [5] relates to SK-OV-3. As to the kind of experiment: Induction of apoptosis in human SKOV3 cells co-cultured with mesothelial cell monolayers assessed as PARP cleavage at 7.5 uM after 5 hrs by Western blot analysis. The class given is functional, cell-based. For orientation: In western blotting, separated proteins are transferred to a membrane and probed.
The subject of data set [6] is BXPC-3. The data set can be described thus: Antitumor activity against human BxPC3 cells co-cultured with mesothelial cell monolayers by firefly luciferase reporter gene assay. Type of data set: functional, cell-based. An outline of the steps: (§2)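 Co-culture implantation model: cancer cells carrying a constitutive firefly luciferase plasmid were held in suspension with analog, then overlaid on confluent mesothelial cell monolayers. Cells that adhered and survived were read by bioluminescence with D-luciferin. IC50 values came from concentration–response runs and are reported as mean ± SEM.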

A short description of data set [7]: Antitumor activity against human SU86 cells co-cultured with mesothelial cell monolayers by firefly luciferase reporter gene assay. Type of data set: functional, cell-based. An outline of the steps: as §2
The subject of data set [8] is A2780. As to the kind of experiment: Antitumor activity against human A2780 cells co-cultured with mesothelial cell monolayers by firefly luciferase reporter gene assay. The class given is functional, cell-based. An outline of the steps: as §2
For data set [9], the system named is SK-OV-3. As to the kind of experiment: Antitumor activity against human SKOV3 cells co-cultured with mesothelial cell monolayers by firefly luciferase reporter gene assay. The class given is functional, cell-based. An outline of the steps: as §2
For data set [10], the system named is A2780. As to the kind of experiment: Antitumor activity against human A2780 cells xenografted in nu/nu mouse peritoneal carcinomatosis model assessed as inhibition of intraperitoneal implantation at 5 mg/kg, ip administered every 3 days for 14 days by luciferase reporter gene assay. Type of data set: functional, organism-based. The arrangement: dose 5 mg/kg. An outline of the steps:
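Athymic 5-week-old female nu/nu mice were randomized to 5 mg/kg drug IP or an equal volume of vehicle (4:1 PEG400:EtOH), given 4 h before IP injection of 1.5 × 10^6 A2780-luc cells, then every three days for 14 days. Implants were imaged weekly by bioluminescence after IP D-luciferin. Day-14 abdominal signal was compared with vehicle controls.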
In general terms: A xenograft is tissue or cells of one species grown in another, often human tumour cells in immunodeficient mice.

Data set [11] deals with CASP8 and FADD-like apoptosis regulator (Homo sapiens) (UniProt O15519). As to the kind of experiment: Inhibition of cFLIP-L in human SU86 cells assessed as restoration of death receptor signaling-mediated apoptosis. The class given is cell-based.
CASP8 and FADD-like apoptosis regulator (Homo sapiens), sequence (O15519 whole entry, looked up): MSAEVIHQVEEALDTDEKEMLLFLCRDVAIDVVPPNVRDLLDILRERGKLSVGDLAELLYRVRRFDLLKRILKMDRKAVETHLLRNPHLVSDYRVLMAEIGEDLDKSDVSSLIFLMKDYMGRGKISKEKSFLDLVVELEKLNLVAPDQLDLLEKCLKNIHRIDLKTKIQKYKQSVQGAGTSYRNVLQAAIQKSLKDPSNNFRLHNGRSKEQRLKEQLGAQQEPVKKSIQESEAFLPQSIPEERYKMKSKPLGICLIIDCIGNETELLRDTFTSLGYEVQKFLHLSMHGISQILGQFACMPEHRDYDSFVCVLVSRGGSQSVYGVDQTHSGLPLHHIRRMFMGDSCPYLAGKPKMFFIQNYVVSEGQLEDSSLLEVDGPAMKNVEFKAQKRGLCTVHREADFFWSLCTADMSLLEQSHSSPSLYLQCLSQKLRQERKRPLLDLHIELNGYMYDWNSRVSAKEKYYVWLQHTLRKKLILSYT
For data set [12] the target is unchanged. The data set can be described thus: Inhibition of cFLIP-L in human SKOV3 cells assessed as restoration of death receptor signaling-mediated apoptosis. The class given is cell-based. Conditions: SK-OV-3.
For data set [13] the target is unchanged. The data set can be described thus: Inhibition of cFLIP-L in human BxPC3 cells assessed as restoration of death receptor signaling-mediated apoptosis. Type of data set: cell-based. The conditions noted are these: BXPC-3.
The test system of a further data set is Mus musculus. As to the kind of experiment: Toxicity in human A2780 cells xenografted nu/nu mouse at 5 mg/kg, ip administered every 3 days for 14 days. The conditions noted are these: in vivo. The class given is organism-based. More on the design: dose 5 mg/kg, route intraperitoneal. An outline of the steps: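 Body weight was followed in athymic female nu/nu mice carrying IP A2780-luc cells and given 5 mg/kg IP in 4:1 PEG400:EtOH, starting 4 h before cell injection and repeated every three days over 14 days.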

Data set [14] concerns the target CASP8 and FADD-like apoptosis regulator (Homo sapiens) (UniProt O15519). As to the kind of experiment: Inhibition of cFLIP-L in human A2780 cells assessed as restoration of death receptor signaling-mediated apoptosis. The class given is cell-based.

The structures appear in SMILES notation. Calls of active or inactive are those of the source. The calls are words filed in the database; no cut-off is given here.

Take `CC(C)(C(=O)N1CCCCC1)c1ccc(S(=O)(=O)/C=C/C#N)cc1`: the Ratio is on record as 0.25 in the data set on BXPC-3 [1], 0.51 in the data set on SK-OV-3 [2], 0.51 in [3] and 0.08 in the data set on A2780 [4].

`COc1cccc(NC(=O)C(C)(C)c2ccc(S(=O)(=O)/C=C/C#N)cc2)c1`: in the data set with SK-OV-3 [5], the outcome was Active. In addition, the Ratio in the data set on BXPC-3 [1] is on record as 0.62; in the data set on SK-OV-3 [2], 0.98; in [3], 0.65; with A2780 [4] it was 0.55. In addition, the IC50 (commonly the concentration needed to halve the response being measured) was found to be 4.1 µM with BXPC-3 [6], 7.3 µM in data set [7], 2.4 µM in the data set on A2780 [8] and 10.9 µM in the data set with SK-OV-3 [9].

In the case of `CC(C)(C)c1ccc(S(=O)(=O)/C=C/C#N)cc1` [BAY-11-7085], in the data set on SK-OV-3 [5], the result was Active. Besides, the inhibition result (in the data set with A2780 [10]; in [11]; in [12]; in data set [13]; in data set [14]) was “Active” in each case. Further, the Ratio in the data set on BXPC-3 [1] stood at 0.07; in the data set with SK-OV-3 [2], 0.32; in [3], 0.13; in the data set with A2780 [4], 0.04. The IC50 in the data set on BXPC-3 [6] was 3.7 µM; in data set [7] it was 5.9 µM; in the data set with A2780 [8], 2.6 µM; in the data set on SK-OV-3 [9] it was 7.6 µM. In addition, the Activity entry in the data set with Mus musculus is “Non-toxic”.

As for `CC(C)(C)c1ccc(S(=O)(=O)/C=C/C(N)=O)cc1`, the Ratio with BXPC-3 [1] is reported as 0.44; in the data set with SK-OV-3 [2] it was 0.5; in [3], 0.59; in the data set on A2780 [4], 0.77.

Consider `CC(C)(C(=O)O)c1ccc(S(=O)(=O)/C=C/C#N)cc1`, for which the Ratio amounted to 0.92 in the data set on BXPC-3 [1], 1.07 in the data set with SK-OV-3 [2], 0.89 in data set [3] and 1.08 in the data set with A2780 [4].

In the case of `CC(C)(C(=O)NCc1ccccn1)c1ccc(S(=O)(=O)/C=C/C#N)cc1`, the Ratio with BXPC-3 [1] was determined as 0.24; in the data set on SK-OV-3 [2] it was 0.47; in data set [3] it was 0.29; in the data set on A2780 [4], 0.05.

For the compound `CC(C)(C(=O)NCc1ccc(Cl)cc1)c1ccc(S(=O)(=O)/C=C/C#N)cc1`, the outcome in the data set with SK-OV-3 [5] was Active. Moreover, the Ratio in the data set on BXPC-3 [1] came out at 0.27; in the data set with SK-OV-3 [2] it was 0.63; in [3], 0.43; with A2780 [4] it was 0.15. Besides, the IC50 in the data set on BXPC-3 [6] amounted to 4.1 µM; in data set [7], 8.7 µM; in the data set on A2780 [8], 3.4 µM; with SK-OV-3 [9], 11.4 µM.

`CC(C)(C(=O)NC1CCCCC1)c1ccc(S(=O)(=O)/C=C/C#N)cc1`: the Ratio in the data set on BXPC-3 [1] worked out at 0.22; in the data set on SK-OV-3 [2], 0.6; in data set [3], 0.43; with A2780 [4], 0.2.

In the case of `CC(C)(C)c1ccc(S/C=C/C#N)cc1`, in the data set on A2780 [10], the inhibition entry was “inactive”. Besides, the Ratio in the data set on BXPC-3 [1] worked out at 1.08; in the data set with SK-OV-3 [2] it was 0.92; in data set [3], 1.03; with A2780 [4], 1.06. In addition, in the data set with Mus musculus, the Activity entry is given as “Non-toxic”.

For `CC(C)CNC(=O)C(C)(C)c1ccc(S(=O)(=O)/C=C/C#N)cc1`, in the data set with SK-OV-3 [5], the outcome was Active. Further, in the data set with A2780 [10], the inhibition entry was “Active”. Besides, the Ratio in the data set with BXPC-3 [1] was 0.24; in the data set with SK-OV-3 [2], 0.47; in [3], 0.29; with A2780 [4], 0.05. The IC50 turned out to be 4.2 µM with BXPC-3 [6], 7.6 µM in data set [7], 3.3 µM in the data set with A2780 [8] and 12.9 µM in the data set on SK-OV-3 [9]. Further, the Activity entry in the data set with Mus musculus is listed as “Non-toxic”.

As to `C#CCNC(=O)C(C)(C)c1ccc(S(=O)(=O)/C=C/C#N)cc1`, the Ratio stood at 0.64 with BXPC-3 [1], 0.93 with SK-OV-3 [2], 0.65 in data set [3] and 0.63 in the data set on A2780 [4].

Regarding `CC(C)(C(=O)N1CCOCC1)c1ccc(S(=O)(=O)/C=C/C#N)cc1`, the Ratio in the data set on BXPC-3 [1] is listed as 0.85; in the data set on SK-OV-3 [2] it was 1.01; in data set [3], 0.94; in the data set with A2780 [4], 0.66.

As to `C=CS(=O)(=O)c1ccc(C(C)(C)C)cc1`, the Ratio in the data set with BXPC-3 [1] came out at 0.84; in the data set with SK-OV-3 [2], 1.05; in [3], 0.8; in the data set with A2780 [4], 1.16.

For the compound `C/C=C/S(=O)(=O)c1ccc(C(C)(C)C)cc1`, the Ratio was 0.99 in the data set on BXPC-3 [1], 1.08 with SK-OV-3 [2], 0.99 in data set [3] and 1.15 in the data set with A2780 [4].

For the compound `CC(C)(C(=O)Nc1ccccc1)c1ccc(S(=O)(=O)/C=C/C#N)cc1`, the result in the data set with SK-OV-3 [5] was Active. Moreover, the inhibition entry with A2780 [10] was “Active”. For the same compound, the Ratio with BXPC-3 [1] came out at 0.22; in the data set with SK-OV-3 [2], 0.55; in data set [3], 0.52; in the data set on A2780 [4], 0.17. Moreover, the IC50 in the data set on BXPC-3 [6] was 4.1 µM; in data set [7] it was 7.5 µM; in the data set on A2780 [8], 2.7 µM; with SK-OV-3 [9], 9.9 µM. Also, the Activity result in the data set with Mus musculus is listed as “Non-toxic”.

For `CN1CCN(C(=O)C(C)(C)c2ccc(S(=O)(=O)/C=C/C#N)cc2)CC1`, the Ratio in the data set on BXPC-3 [1] came out at 0.98; with SK-OV-3 [2], 1.09; in data set [3], 0.95; with A2780 [4] it was 0.95.

Turning to `CC(C)(C)c1ccc(S(=O)(=O)/C=C/c2ccccc2)cc1`, the Ratio with BXPC-3 [1] is 1.01; with SK-OV-3 [2], 1.17; in [3] it was 0.97; with A2780 [4] it was 1.13.

With `CCOC(=O)/C=C/S(=O)(=O)c1ccc(C(C)(C)C)cc1`, the Ratio turned out to be 0.2 in the data set on BXPC-3 [1], 0.67 with SK-OV-3 [2], 0.52 in [3] and 0.39 with A2780 [4].
